# SIRT5 inh = SIRT5 desuccinylase inhibitors, primary screen, biochemical, fluorescence imaging, single point, set 5. Purified SirT5, succinyl-peptide AMC, trypsin-coupled fluorescence. inhibition, % at 15 µM. actives 1.1% (n = 330,000). AID 652115, 2013; in the data active = inhibition above about 15%
# DENV2 CPE = inhibitors of DENV2 cytopathic effect, primary screen, cell-based, plate reader, single concentration; DENV2-infected cells, cytopathic effect rescue; CPE inhibition, % at 9.99 µM; actives 1.7% (n = 350,000); AID 651640, 2012; in the data active = CPE inhibition above about 20%, passing the limit was not always enough; tested in BHK-21 cells;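 note: 0% = median of neutral control wells and 100% = median of positive control wells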
# E-selectin induc = E-selectin induction in HUVECs, primary screen, imaging, HUVEC, immunofluorescence imaging, single point. P16581. normalized: neutral wells 0, TNF-alpha wells 100. activation, % at 7.58 µM. actives 0.37% (n = 260,000);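 active = mean E-selectin-positive cell signal at least 10% of the positive control, reached in at least 60% of replicates, without over 20% cell loss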
# Target sequence (P16581 whole entry, looked up): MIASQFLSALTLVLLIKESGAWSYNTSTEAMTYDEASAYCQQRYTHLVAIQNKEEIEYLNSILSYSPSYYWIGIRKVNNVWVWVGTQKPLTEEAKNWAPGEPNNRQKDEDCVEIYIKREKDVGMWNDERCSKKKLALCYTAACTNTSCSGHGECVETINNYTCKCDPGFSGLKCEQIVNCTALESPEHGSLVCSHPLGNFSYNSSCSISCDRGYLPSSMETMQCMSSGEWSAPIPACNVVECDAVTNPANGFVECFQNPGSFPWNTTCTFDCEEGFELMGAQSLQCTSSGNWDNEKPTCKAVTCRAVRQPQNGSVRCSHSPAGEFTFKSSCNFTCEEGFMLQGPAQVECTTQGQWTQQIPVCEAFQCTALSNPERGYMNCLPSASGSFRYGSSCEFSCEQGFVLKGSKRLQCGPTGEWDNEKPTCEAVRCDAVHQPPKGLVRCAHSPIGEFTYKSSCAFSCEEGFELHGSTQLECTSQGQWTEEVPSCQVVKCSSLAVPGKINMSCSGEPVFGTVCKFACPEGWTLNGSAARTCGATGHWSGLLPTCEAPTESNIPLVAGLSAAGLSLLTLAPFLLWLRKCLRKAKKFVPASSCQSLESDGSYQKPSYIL
#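 Test system – human umbilical vein endothelial cells (HUVEC), E-selectin induction · Input – 3,000 HUVEC seeded per well · Buffer or medium – EGM-2, gelatin · Compound dosing – single-point compound dose · Detection – immunofluorescence imaging · Measure – percent E-selectin-positive cells · Controls – TNF-alpha high, DMSO low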
# The depositor's hits bear a star; ? = inconclusive; . = no result shown. Only some compounds are listed: those with a hit (about 2.9% of all), similar ones and a draw of the others.
SMILES,SIRT5 inh,DENV2 CPE,E-selectin induc
COc1ccc(NC(=O)Nc2ccc3c(c2)CC(=O)N([C@@H](C)CO)C[C@H](C)[C@H](CN(C)S(=O)(=O)c2cn(C)cn2)O3)cc1,3.3,-5.7,.
C[C@H]1CN([C@@H](C)CO)C(=O)Cc2cc(NS(=O)(=O)c3ccc(Cl)cc3)ccc2O[C@H]1CN(C)CC1CC1,-0.6,6.0,-0.4
C[C@@H]1CCCCO[C@H](CN(C)C(=O)C2CCCCC2)[C@@H](C)CN([C@H](C)CO)C(=O)c2cc(NC(=O)Nc3ccc4c(c3)OCO4)ccc2O1,2.9,?,-0.2
CNC[C@H]1Oc2c(NS(=O)(=O)c3ccc(OC)cc3)cccc2C(=O)N([C@@H](C)CO)C[C@H]1C,-3.5,1.8,.
O=C(C[C@H]1CC[C@H]2[C@@H](COC[C@@H](O)CN2C(=O)Cc2ccccc2)O1)NC1CCCC1,-1.3,?,0.3
Cc1cccc(NC(=O)NC(C)CCc2ccccc2)c1 (stereo not drawn),-2.7,-2.2,-0.1
C/C=C/c1ccc2c(c1)O[C@@H](CN(C)Cc1ccccc1F)[C@@H](C)CN([C@H](C)CO)S2(=O)=O,4.6,10.5,-0.2
CN1c2ccc(C3=CCCCC3)cc2[C@@H]2[C@@H](CCN2C(=O)C2CCCCC2)[C@@H]1CO,17.8*,10.1,.
C[C@@H]1CCCCO[C@@H](CN(C)CC2CCCCC2)[C@H](C)CN([C@@H](C)CO)C(=O)c2cc(NC(=O)Nc3ccc(F)cc3)ccc2O1,-4.8,29.1*,0.2
Cc1cccc(-c2nnc(SCC(=O)N3c4ccccc4CCc4ccccc43)n2C)c1,3.9,-2.4,-2.4
C[C@@H]1CN([C@H](C)CO)C(=O)c2cc(NS(C)(=O)=O)ccc2O[C@@H]1CN(C)C(=O)Nc1ccccc1,-8.3,-3.3,81.7*
O=C(c1ccccc1)N1CC2(C1)[C@@H](c1ccccc1)[C@@H](CO)N2Cc1ccccn1,0.3,21.0*,-0.1
COc1ccc(NC(=O)/C(=C/c2ccc(OC(C)=O)c(OC)c2)NC(C)=O)cc1,-2.1,?,.
C[C@H]1CCCCO[C@H](CN(C)Cc2ccc(C(F)(F)F)cc2)[C@@H](C)CN([C@@H](C)CO)C(=O)c2cc(NS(=O)(=O)c3ccc(F)cc3)ccc2O1,22.7*,7.5,-0.2
CC(C)C[C@H]1COCCS(=O)(=O)N1Cc1cccc(Cl)c1,.,-8.3,0.3
CN(C)C(=O)c1ccc(-c2ccc([C@H]3[C@H](CO)N4CCCCN(CCC(F)(F)F)C[C@@H]34)cc2)cc1,33.1*,12.4,-0.1
COc1ccc(CN(C)C[C@@H]2Oc3ccc(NC(=O)Nc4ccc(F)cc4)cc3CC(=O)N([C@H](C)CO)C[C@H]2C)cc1,1.6,-0.8,82.6*
Cc1ccc(S(=O)(=O)N(C)C[C@@H]2Oc3ccc(NC(=O)NC4CCCCC4)cc3C(=O)N([C@H](C)CO)C[C@H]2C)cc1,3.6,-3.2,1.4
COCCNC(=O)C[C@@H]1C=C[C@H](NC(=O)NC2CCCC2)[C@H](CO)O1,2.2,0.5,0.1
C[C@@H]1CN([C@@H](C)CO)C(=O)c2cc(NC(=O)Nc3ccccc3)ccc2O[C@H]1CN(C)CC1CCCCC1,2.3,2.3,0.0
COc1ccc(Nc2nc(NCCN3CCOCC3)nc(Nc3ccc(OC)cc3)n2)cc1,3.3,-0.8,.
O=C(Nc1cc(F)ccc1F)N[C@H]1CC[C@H](CC(=O)N2CCc3ccccc3C2)O[C@@H]1CO,-3.5,-2.2,0.1
COc1cc(/C=C(\NC(C)=O)C(=O)Nc2ccccc2C)ccc1OC(C)=O,-1.7,20.7*,.
COc1ccc2c(c1)NC(C)(C)C=C2C,-1.3,11.7,.
Cc1ccc(-n2c(O)c(C=Nc3cc(C)on3)c3ccccc3c2=O)c(C)c1,-3.1,-3.4,.
SMILES,SIRT5 inh,DENV2 CPE,E-selectin induc
Cc1ccc(C(=O)C(C)OC(=O)Cc2c[nH]c3ccccc23)cc1 (stereo not drawn),-4.8,26.5*,.
COc1ccc2c3c(n(C)c2c1)[C@H](CO)N(Cc1ccccc1F)CC31CN(C(C)=O)C1,3.5,5.0,0.0
CN(C1CCCC1)C1CCN(C(=S)Nc2cc(F)cc(F)c2)CC1,-0.3,5.0,-0.1
CCOc1cc(C(=O)Nc2ccc(S(=O)(=O)Nc3onc(C)c3C)cc2)cc(OCC)c1OCC,.,?,0.0
O=C(NC1CCCCC1)C(c1ccccn1)N(C(=O)c1csnn1)C1CCCCC1 (stereo not drawn),15.4*,.,4.3
Cn1c(CCCOc2ccc(Cl)cc2Cl)nnc1SCC(=O)Nc1cccc(F)c1,.,.,1.8
O=C(c1ccc2c(c1)OCO2)N1CC2(C1)[C@@H](c1ccccc1)[C@H](CO)N2C(=O)C1CCC1,0.5,-5.8,-0.1
COC(=O)c1ccc2[nH]c(C(C)(C)O)c(C)c2c1,.,-2.5,0.0
Cc1noc(C)c1S(=O)(=O)N(C)C[C@@H]1OCCCC[C@@H](C)Oc2ccc(NS(=O)(=O)c3ccc(Cl)cc3)cc2C(=O)N([C@H](C)CO)C[C@@H]1C,.,-10.0,-0.6
O=S(=O)(c1ccccc1)N1CCCCN2[C@H](C1)[C@H](c1ccc(-c3ccccc3F)cc1)[C@@H]2CO,2.0,-9.4,-0.5

# High-throughput results: PubChem, Broad Institute
